A short description of data set [1]: Area under the concentration time curve value in rat (intravenous dosage of 4 mg/kg) was determined. It counts as ADME, organism-based. Also noted: dose 4 mg/kg, route intravenous. As to conditions: in vivo. A digest of the protocol: (§1)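 Pharmacokinetics after single iv dosing of drug formulated in PEG 400. Species: Sprague-Dawley rat (4 mg/kg), beagle dog, cynomolgus monkey and white New Zealand rabbit (1.25 mg/kg each). Elimination half-life (t1/2) and exposure (AUCinf) calculated from plasma concentration–time data.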

For data set [2], the system named is Human immunodeficiency virus 1. Kind of data set: Effective concentration against human immunodeficiency virus type 1 K103N mutant strain. It counts as functional, organism-based. A digest of the protocol:
(§2)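 MT-4 human T cells infected with wild-type or mutant HIV-1, exposed to a range of compound concentrations in medium with 10% fetal calf serum. After 5 days at 37 °C, viability of infected and mock-infected cells was read by automated MTT colorimetric assay. […] 95% confidence limits are approximately EC50/4 to EC50×4.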

Data set [3] deals with Human immunodeficiency virus 1. Kind of data set: Effective concentration against human immunodeficiency virus type 1 Y188L mutant strain. It counts as functional, organism-based. In short, it runs like this: as §2
The nature of data set [4]: Half life in rat was determined after oral administration. It counts as ADME, organism-based. Conditions: in vivo. A digest of the protocol: (§3)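 Oral administration of drug formulated in PEG 400 to Sprague-Dawley rat and beagle dog. Elimination half-life calculated from plasma concentration–time data.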
Data set [5] is described as follows: Area under the concentration time curve in monkey (intravenous dosage of 1.25 mg/ kg) was determined. It counts as ADME. As to conditions: cercopithecidae, in vivo. A digest of the protocol:
as §1

A short description of data set [6]: In vivo half life in dog was determined after oral administration. It counts as ADME, organism-based, Canis lupus familiaris. In short, it runs like this: as §3
Data set [7] can be described thus: Half life in dog was determined by intravenous administration. The format is ADME, organism-based, Canis lupus familiaris. As to conditions: in vivo. In short, it runs like this:
as §1

In data set [8] the test system is Human immunodeficiency virus 1. As to the kind of experiment: Effective concentration against rhuman immunodeficiency virus type 1 wild type mutant strain. The format is functional, organism-based. A digest of the protocol:
as §2

A short description of data set [9]: Area under the concentration time curve in rabbit (intravenous dosage of 1.25 mg/kg) was determined. Conditions: in vivo. The format is ADME, organism-based, Oryctolagus cuniculus. The arrangement: dose 1.25 mg/kg, route intravenous. In short, it runs like this: as §1
The subject of data set [10] is Human immunodeficiency virus 1. As to the kind of experiment: Effective concentration against human immunodeficiency virus type 1 Y181C mutant strain. It counts as functional, organism-based. In short, it runs like this: as §2
Data set [11] in a line: Half life in rat was determined after intravenous administration. The format is ADME, organism-based. As to conditions: in vivo. In short, it runs like this: as §1
Data set [12] is described as follows: Area under the concentration time curve in dog (intravenous dosage of 1.25 mg/kg) was determined. It counts as ADME, organism-based, Canis lupus familiaris. Also noted: dose 1.25 mg/kg, route intravenous. Conditions: in vivo. In short, it runs like this:
as §1

In data set [13] the test system is Human immunodeficiency virus 1. As to the kind of experiment: Effective concentration against human immunodeficiency virus type 1 K103N and Y181C mutant strains. The format is functional, organism-based. A digest of the protocol:
as §2

Data set [14] deals with Human immunodeficiency virus 1. Kind of data set: Effective concentration against human immunodeficiency virus type 1 L100I mutant strain. The format is functional, organism-based. A digest of the protocol: as §2
For data set [15], the system named is Human immunodeficiency virus 1. Kind of data set: Effective concentration against human immunodeficiency virus type 1 G190S mutant strain. It counts as functional, organism-based. In short, it runs like this: as §2
Data set [16] deals with Human immunodeficiency virus 1. As to the kind of experiment: Effective concentration against human immunodeficiency virus type 1 K103N and Y181C mutant strain. The format is functional, organism-based. A digest of the protocol:
as §2

In data set [17] the test system is Human immunodeficiency virus 1. Kind of data set: Effective concentration against human immunodeficiency virus type 1 wild type srtain. The format is functional, organism-based. A digest of the protocol:
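MT-4 human T-cells infected with wild-type HIV-1 and exposed to a range of compound concentrations in medium with 10% fetal calf serum. After 5 days at 37 °C, viability was read by automated MTT colorimetric assay, with mock-infected cells run in parallel.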

Data set [18] deals with Human immunodeficiency virus 1. Kind of data set: Effective concentration against human immunodeficiency virus type 1 Y181C mutant was determined. It counts as functional, organism-based. A digest of the protocol: as §2
In data set [19] the test system is Human immunodeficiency virus 1. As to the kind of experiment: Effective concentration against human immunodeficiency virus type 1 in K103N mutant strain. It counts as functional, organism-based. In short, it runs like this:
as §2

The test system of data set [20] is Human immunodeficiency virus 1. As to the kind of experiment: Effective concentration against human immunodeficiency virus type 1Y181C mutant strain. The format is functional, organism-based. In short, it runs like this: as §2
For data set [21], the system named is Human immunodeficiency virus 1. As to the kind of experiment: Effective concentration against human immunodeficiency virus type 1 wild type strain. It counts as functional, organism-based.
The test system of data set [22] is Human immunodeficiency virus 1. As to the kind of experiment: Effective concentration against rhuman immunodeficiency virus type 1 Y181C mutant strain. It counts as functional, organism-based. In short, it runs like this: as §2
Data set [23] concerns Human immunodeficiency virus 1. Kind of data set: Effective concentration against human immunodeficiency virus type 1 wild type. The format is functional, organism-based. A digest of the protocol: as §2
Data set [24] relates to Human immunodeficiency virus 1. As to the kind of experiment: Effective concentration against rhuman immunodeficiency virus type 1 L100I mutant strain. It counts as functional, organism-based. A digest of the protocol:
as §2

Data set [25] relates to Human immunodeficiency virus 1. As to the kind of experiment: Effective concentration against rhuman immunodeficiency virus type 1 K103N and Y181C mutant strains. It counts as functional, organism-based.

Molecules are shown by their SMILES.

As a reminder, the AUC is concentration integrated over time. A word on the EC50: it is the concentration giving half of the maximal effect. In general, half-life refers to the time needed for the level to fall by half in the phase considered. For the molecule `Cc1cc(/C=C/C#N)cc(C)c1Nc1ccnc(Nc2ccc(C#N)cc2)n1` [RILPIVIRINE], the AUC in data set [1] was 3100 ng·h/mL; in data set [5], 1400 ng·h/mL; in data set [9], 44000 ng·h/mL; in [12], 8700 ng·h/mL. Besides, the EC50 worked out at 0.3 nM in data set [2]; 2 nM in data set [3]; 0.4 nM in [8]; 1.3 nM in data set [10]; 1 nM in data set [13]; 0.4 nM in data set [14]. Further, the EC50 in data set [15] was 0.1 nM. Moreover, the half-life in data set [4] is 2.8 h; in data set [6] it was 39 h; in data set [7], 31 h; in data set [11], 4.4 h.

Turning to `O=C1Nc2ccc(Cl)cc2[C@@](C#CC2CC2)(C(F)(F)F)O1` [EFAVIRENZ], the EC50 amounted to 28 nM in data set [2]; 78 nM in data set [3]; 37 nM in data set [16]; 1.4 nM in data set [17]; 2 nM in data set [18]; 35 nM in data set [14]. The molecule further had an EC50 in data set [15] of 275 nM.

On to `Cc1cc(C)c(Nc2ccnc(Nc3ccc(C#N)cc3)n2)c(C)c1` [DAPIVIRINE], for which the EC50 in [3] was 37 nM; in data set [19], 2 nM; in data set [20], 7 nM; in data set [21], 1.2 nM; in data set [14] it was 11 nM; in [15], 2 nM.

For the molecule `Cc1ccnc2c1NC(=O)c1cccnc1N2C1CC1` [NEVIRAPINE], the half-maximal effective concentration (EC50) in data set [22] is 10000 nM; in data set [2], 2880 nM; in data set [3] it was 10000 nM; in [23] it was 81 nM; in data set [24] it was 597 nM; in data set [15], 1000 nM. In addition, the concentration giving a half-maximal response (EC50) in [25] was found to be 10000 nM.
